For orientation: pIC50 means −log10 of the IC50, conventionally taken in molar units.

The structures appear in SMILES notation. pIC50: −log10 of the molar value.

One assay deals with MCF7. Nature of the assay: Antiproliferative activity against human MCF7 cells incubated for 48 hrs by MTT assay. The class given is functional, cell-based. To be noted: MCF7, 48 h. In short, it runs like this:
(§1)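 MTT assay on F10 (murine melanoma), HeLa, A549, MCF-7 and 293T (human renal epithelium) cells. IC50 given as mean ± SD of three independent experiments.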
(Tetrazolium dyes change colour on reduction, which living cells bring about.)

Assay [1] addresses T1, Prostaglandin G/H synthase 2 (Homo sapiens, UniProt P35354).
T1 sequence (P35354 whole entry): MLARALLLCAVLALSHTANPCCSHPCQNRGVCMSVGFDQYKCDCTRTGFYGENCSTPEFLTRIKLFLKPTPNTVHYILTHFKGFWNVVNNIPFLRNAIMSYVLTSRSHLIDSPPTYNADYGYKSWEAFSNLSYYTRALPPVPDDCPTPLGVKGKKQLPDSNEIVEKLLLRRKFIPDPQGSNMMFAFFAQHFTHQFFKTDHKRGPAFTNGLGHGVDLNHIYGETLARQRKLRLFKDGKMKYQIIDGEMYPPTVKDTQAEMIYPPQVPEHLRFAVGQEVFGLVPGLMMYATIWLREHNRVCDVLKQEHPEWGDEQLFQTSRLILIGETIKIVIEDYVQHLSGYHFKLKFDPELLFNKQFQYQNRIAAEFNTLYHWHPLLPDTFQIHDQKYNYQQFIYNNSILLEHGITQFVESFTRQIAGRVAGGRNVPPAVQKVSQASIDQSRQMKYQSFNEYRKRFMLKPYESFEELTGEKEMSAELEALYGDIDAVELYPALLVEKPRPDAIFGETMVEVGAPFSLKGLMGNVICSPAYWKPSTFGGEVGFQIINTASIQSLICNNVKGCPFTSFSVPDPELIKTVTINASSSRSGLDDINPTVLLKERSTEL
Nature of the assay: Inhibition of COX2 (unknown origin) using arachidonic acid as substrate incubated for 10 mins by Ellman's reagent based COX-1/COX-2 ELISA assay. In general terms: In Ellman's method for cholinesterases, released thiocholine reacts with DTNB.

A further assay deals with HEK-293T. Nature of the assay: Antiproliferative activity against human 293T cells incubated for 48 hrs by MTT assay. The class given is cell-based. Put shortly: as §1
The test system of another assay is HeLa. Nature of the assay: Antiproliferative activity against human HeLa cells incubated for 48 hrs by MTT assay. It is filed as functional, cell-based. Put shortly:
as §1

Another assay has as its system B16-F10. Briefly: Antiproliferative activity against mouse B16F10 cells incubated for 48 hrs by MTT assay. The settings on record: B16-F10, 48 h. It is filed as functional, cell-based. Put shortly:
as §1

The test system of a further assay is A549. Briefly: Antiproliferative activity against human A549 cells incubated for 48 hrs by MTT assay. It is filed as functional, cell-based. The settings on record: A549, 48 h. Put shortly: as §1
The nature of assay [2]: Inhibition of 5-LOX assessed as calcium ionophore A23187-stimulated LTB4 production preincubated for 30 mins followed by calcium ionophore A23187 addition and measured after 30 mins by ELISA.

In the case of `NS(=O)(=O)c1ccc(-n2nc(C(=O)N3CCOCC3)cc2-c2ccccc2)cc1`, the pIC50 is 4.78 in the assay on MCF7; 6.16 in assay [1]; 3.73 in the assay on HEK-293T; under 4.00 with HeLa; 4.79 in the assay on B16-F10; 4.58 in the assay with A549. The pIC50 in assay [2] was 5.92.
Regarding `COc1cccc(-c2cc(C(=O)N3CCOCC3)nn2-c2ccc(S(N)(=O)=O)cc2)c1`, the pIC50 in the assay on MCF7 is 4.59; in assay [1], 5.65; with HEK-293T, 3.87; with HeLa, under 4.00; in the assay with B16-F10, 4.54; in the assay on A549, under 4.00. Besides, in assay [2], the pIC50 was 6.02.
`NS(=O)(=O)c1ccc(-n2nc(C(=O)N3CCOCC3)cc2-c2ccc(Cl)cc2)cc1`: the pIC50 in the assay on MCF7 was under 4.00; in assay [1], 6.46; with HEK-293T it was under 3.52; in the assay on HeLa, under 4.00; in the assay on B16-F10, under 4.00; in the assay on A549 it was under 4.00. In addition, the pIC50 in assay [2] is 5.75.
Regarding `NS(=O)(=O)c1ccc(-n2nc(C(=O)N3CCOCC3)cc2-c2ccc(Br)cc2)cc1`, the negative logarithm of the IC50 (pIC50) with MCF7 was 4.75; in assay [1] it was 6.51; with HEK-293T, 3.79; with HeLa it was 4.65; in the assay with B16-F10, under 4.00; in the assay with A549, 4.70. Moreover, in assay [2], the pIC50 was 6.01.
For the compound `CCOc1ccc(-c2cc(C(=O)OCCN3CCOCC3)nn2-c2ccc(S(N)(=O)=O)cc2)cc1`, the negative-log IC50 (pIC50) in the assay with MCF7 was 4.73; in assay [1] it was 5.95; in the assay with HEK-293T, 3.94; with HeLa, 4.53; in the assay with B16-F10, 4.70; in the assay on A549 it was 4.67. For the same compound, the pIC50 in assay [2] was 6.10.
As to `NS(=O)(=O)c1ccc(-n2nc(C(=O)N3CCOCC3)cc2-c2ccc(F)cc2)cc1`, the pIC50 with MCF7 was 4.70; in assay [1], 6.64; in the assay on HEK-293T, 3.69; in the assay with HeLa, under 4.00; in the assay on B16-F10, 4.69; in the assay on A549, 4.56. In addition, the pIC50 in assay [2] was 6.05.
For the compound `NS(=O)(=O)c1ccc(-n2nc(C(=O)N3CCOCC3)cc2-c2cccc(Cl)c2)cc1`, the pIC50 is 4.80 with MCF7; 6.62 in assay [1]; 3.94 in the assay on HEK-293T; 4.75 in the assay on HeLa; 4.83 in the assay with B16-F10; 4.61 with A549. Moreover, the pIC50 in assay [2] is 5.88.
As to `NS(=O)(=O)c1ccc(-n2nc(C(=O)OCCCN3CCOCC3)cc2-c2ccc(Cl)cc2)cc1`, the pIC50 was 4.65 in the assay on MCF7; 5.26 in assay [1]; 3.72 in the assay with HEK-293T; 4.67 in the assay with HeLa; 4.57 in the assay on B16-F10; under 4.00 with A549. The pIC50 in assay [2] was 6.07.
With `NS(=O)(=O)c1ccc(-n2nc(C(=O)OCCN3CCOCC3)cc2-c2ccc(C(F)(F)F)cc2)cc1`, the pIC50 in the assay with MCF7 is 4.78; in assay [1], 6.72; with HEK-293T, 3.83; with HeLa, 4.61; in the assay on B16-F10 it was 4.67; with A549, 4.56. Further, in assay [2], the pIC50 was 6.09.
With `NS(=O)(=O)c1ccc(-n2nc(C(=O)N3CCSCC3)cc2-c2ccc(Cl)cc2)cc1`, the pIC50 was 4.40 in the assay on MCF7; 6.64 in assay [1]; 3.64 in the assay on HEK-293T; under 4.00 in the assay with HeLa; under 4.00 in the assay with B16-F10; under 4.00 in the assay on A549. In addition, the pIC50 in assay [2] was 5.64.
For the compound `NS(=O)(=O)c1ccc(-n2nc(C(=O)O)cc2-c2ccc(C(F)(F)F)cc2)cc1`, the pIC50 with MCF7 is 4.61; in the assay on HEK-293T it was 3.72; in the assay on HeLa, 4.58; in the assay on B16-F10 it was 4.62; in the assay with A549 it was 4.65.

The record behind these values is ChEMBL document CHEMBL4346661, “Design, synthesis and evaluation of novel diaryl-1,5-diazoles derivatives bearing morpholine as potent dual COX-2/5-LOX inhibitors and antitumor agents” (Eur J Med Chem, 2019).
